Our source for the activity change, negative = toxicity and IC50 values is PubChem BioAssay AID623990 (Broad Institute, 2012).

Structures are written as SMILES. Calls of active or inactive are those of the source.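 Rule for the calls: active = falling cell signal with fitted IC50 no higher than a set limit, twice the top tested dose; inconclusive = flat fit with toxicity between 30 and 70%, or poor fit; inactive = the rest.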

Test system in one test: not listed separately
Kind of test: HeLa cell cytotoxicity, dose response, cytotoxicity control for pyoverdine/PvdQ inhibitor project, CellTiter-Glo luminescence, dry powder, set 2 (AID 623990). The note with it: HeLa viability, CellTiter-Glo ATP luminescence; at 120 µM (top of the series). The essentials: (§1)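 Assay system: HeLa cells | Input: 2,500 cells/well | Medium: Phenol red-free DMEM, 10% FBS | Compound: 3-fold dose series | Incubation: Cells settled 24 h at 37 °C, then compound exposure 48 h | Signal: CellTiter-Glo luciferase luminescence (0.5X reagent), reporting intracellular ATP | Read-out basis: Cell viability from luminescent signal, signal drop indicating toxicity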
For orientation: Cellular ATP, detected with luciferase, serves as a proxy for viable cell number.
In the case of `COCCNC(C#N)c1ccc(Cl)cc1` (stereo unspecified), the activity change, negative = toxicity is 4.87% (inactive). On the same count and under the same terms, in the case of `N#CC(c1ccc(F)cc1)c1cccc(Cl)n1` (stereo unspecified) it was -3.39% (inactive). Still for that read-out and setting: in the case of `COCCC(C#N)c1ccc(F)cc1` (stereo unspecified) it was 6.44% (inactive). Same read-out and setting: then `N#CC(c1ccc(F)cc1)c1cccc(C(F)(F)F)n1` (stereo unspecified), with 13.5% (inactive); and `CCCCC(C#N)c1ccc(Cl)cc1` (stereo unspecified), with 13.5% (inactive); and `CCCCC(C#N)c1ccc(F)cc1` (stereo unspecified), with 5.81% (inactive). Consider `CCCCC(C#N)c1ccc(Cl)cn1` (stereo unspecified), for which the activity change, negative = toxicity was 27.3% (inactive). Still for that read-out and setting: then `CN(C)CCCC(C#N)c1ccc(Cl)cc1` (stereo unspecified), with 23.3% (inactive).

As for `N#CC1c2ccc(Cl)cc2CCc2cccnc21` (stereo unspecified), the activity change, negative = toxicity was 2.14% (inactive). On the same count and under the same terms, in the case of `N#Cc1cccc(C(C#N)c2ccc(F)cc2)n1` (stereo unspecified) it was 4.63% (inactive); in that of `N#CC(c1ccc(Cl)cc1)N1CCCC1` (stereo unspecified), 30.4% (inactive); in that of `N#CC(c1ccc(Cl)cc1)c1cccc(C(F)(F)F)n1` (stereo unspecified), 10.3% (inactive). Turning to `N#CC(c1ccc(Cl)cc1)c1cccc(Cl)n1` (stereo unspecified), the activity change, negative = toxicity was 12.2% (inactive).

On to `CCCCC(C#N)c1ccccn1` (stereo unspecified), for which the activity change, negative = toxicity is 2.12% (inactive). The same measure, in the same setting: in the case of `COCCOCCC(C#N)c1ccc(F)cc1` (stereo unspecified) it was 3.67% (inactive); in that of `CCCCC(C#N)c1ccc(F)cn1` (stereo unspecified), 7.3% (inactive); in that of `N#CC(c1ccc(Cl)cc1)c1ccccn1` (stereo unspecified), 5.57% (inactive). Regarding `Clc1ccc(C(c2cccc(Cl)n2)c2nn[nH]n2)cc1` (stereo unspecified), the activity change, negative = toxicity was 8.71% (inactive). `N#CC(c1ccc(C(F)(F)F)c(Cl)n1)c1ccccc1OC(F)(F)F` (stereo unspecified): the activity change, negative = toxicity is 5.17% (inactive). Still for that read-out and setting: in the case of `COCCOCCC(C#N)c1ccc(Cl)cc1` (stereo unspecified) it was -0.038% (inactive).

In another test the test system is HeLa viability, CellTiter-Glo ATP luminescence. The description is as above.
Conditions: not given
The essentials:
as §1
As for `N#CC(c1cccc(Cl)n1)c1ccc(Cl)cc1F` (stereo unspecified), the IC50 is 111 µM. Still for that read-out and setting: then `CN(C)CCCC(C#N)c1ccc(F)cc1` (stereo unspecified), with > 240 µM (inactive); and `COCCC(C#N)c1ccc(Cl)cc1` (stereo unspecified), with 62.2 µM; and `N#CC(c1cccc(C(F)(F)F)n1)c1ccc(Cl)cc1F` (stereo unspecified), with > 240 µM (inactive). For `N#CC(c1ccc(Cl)cc1)c1ncccc1Cl` (stereo unspecified), the IC50 was > 240 µM (inactive).

On to `CCCCC(c1ccc(Cl)cc1)c1nn[nH]n1` (stereo unspecified), for which the IC50 is > 240 µM (inactive).

For orientation: IC50 means the concentration at which inhibition is half-maximal.
